Screening data from PubChem BioAssay.
MrgX1 antagonist: antagonists of human MrgX1 receptor, primary screen, HEK293 cells, Fluo-4 calcium flux; B-score at 10 µM; 1.3% of 310,000 active; BAM8-22 antagonism; stronger effect = lower value; Mas-related G-protein coupled receptor member X1 (Homo sapiens), Q96LB2;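 active = calcium-response B-score plate-corrected more than 3 library SD below zero, starting fluorescence within 5 deviations, no agonist response on first addition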;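 note: peak minus trough fluorescence over baseline after final BAM8-22 challenge near maximal dose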
Target sequence (Q96LB2 whole entry, looked up): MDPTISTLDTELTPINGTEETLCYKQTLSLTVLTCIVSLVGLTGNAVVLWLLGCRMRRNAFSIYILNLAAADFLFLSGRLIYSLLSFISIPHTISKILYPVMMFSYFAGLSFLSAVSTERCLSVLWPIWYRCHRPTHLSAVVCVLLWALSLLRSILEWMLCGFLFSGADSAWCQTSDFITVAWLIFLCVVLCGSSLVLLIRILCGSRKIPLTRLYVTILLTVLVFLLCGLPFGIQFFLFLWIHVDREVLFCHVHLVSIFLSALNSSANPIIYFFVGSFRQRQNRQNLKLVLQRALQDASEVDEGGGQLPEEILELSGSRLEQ
RGS4 act: RGS4 potentiators or activators, primary screen, cell-based, HEK293 M3R inducible RGS4, calcium flux; carbachol calcium flux Fluo4; stronger effect = lower value; B-score at 10 µM; 0.92% of 310,000 active;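 active = B-score of the integrated calcium signal more than 4 SD below the library mean, with starting fluorescence not abnormally high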;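 note: negative B-score means reduced calcium response which marks RGS4 activation or potentiation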
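Test system: HEK293 cells with stable M3R and inducible RGS4; also added: carbachol at ECmax as muscarinic agonist stimulus; schedule: dye loading 30 min 37 °C, buffer rest 30 min RT; technique: kinetic calcium fluorescence imaging with Fluo4-AM dye, 2 µM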
MrgX1 ag: agonists of human MrgX1 receptor, primary screen, HEK293 cells, Fluo-4 calcium flux. B-score at 10 µM. AID 588627, 2011. 0.44% of 310,000 active. Mas-related G-protein coupled receptor member X1 (Homo sapiens), Q96LB2. Fluo-4 calcium fluorescence, agonist mode; stronger effect = higher value;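 active = calcium response B-score plate-corrected fluorescence ratio at least 3 library SD, with starting fluorescence B-score inside 5 SD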
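Assay system: MrgX1-expressing HEK293 cells / Amount: fifteen thousand cells per well / Doses: test compound in the initial addition of three / Timing: cells plated overnight, dye loaded 0.5 h 37 °C, 0.5 h room temperature / Technique: kinetic calcium dye fluorescence, Fluo-4 NW / Control set: positive and negative controls per plate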
MrgX1 allo act: positive allosteric modulators of MrgX1, primary screen, HEK293 cells, Fluo-4 calcium flux. B-score at 10 µM. FDSS; stronger effect = higher value. AID 588675, 2011. Mas-related G-protein coupled receptor member X1 (Homo sapiens), Q96LB2. 0.63% of 310,000 active;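 active = plate-corrected calcium response at least 3 library SD above typical, normal starting fluorescence, not activating the receptor alone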;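 note: compound read alongside a low EC10 to EC30 dose of BAM8-22 agonist; peak minus trough fluorescence over baseline measured at the second addition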
RGS4 block: RGS4 inhibitors, primary screen, cell-based, HEK293 M3R inducible RGS4, calcium flux; Regulator of G-protein signaling 4 (Homo sapiens), P49798; 0.45% of 310,000 active; Fluo-4 calcium flux; stronger effect = higher value; triggered by carbachol at its EC20; AID 463165, 2010; B-score at 10 µM;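 active = B-score, a plate-corrected calcium signal, over three deviations above library mean, with baseline fluorescence within five deviations of library mean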;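 note: RGS4 expression induced by doxycycline in cells with stable M3 receptor; B-score is computed from the integrated fluorescence ratio over baseline after carbachol; higher B-score means a larger calcium signal and so more RGS4 inhibition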
Target sequence (P49798 whole entry, looked up): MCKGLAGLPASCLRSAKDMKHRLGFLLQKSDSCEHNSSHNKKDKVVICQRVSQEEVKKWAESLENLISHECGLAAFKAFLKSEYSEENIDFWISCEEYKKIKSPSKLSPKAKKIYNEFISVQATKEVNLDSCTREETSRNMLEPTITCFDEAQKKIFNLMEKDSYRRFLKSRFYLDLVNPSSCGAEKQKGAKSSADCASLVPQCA
RGS4 block valid: enhanced carbachol calcium response, M3R/RGS4 cells, RGS4 inhibitor project, cell-based, validation screen, HEK293 M3R/RGS4, calcium flux. shares compounds with RGS4 block. carbachol calcium Fluo-4 fluorescence; carbachol added at its EC20; 0 = buffer wells, 100 = carbachol control. calcium response, % at 10 µM. 65% of 1,700 active. AID 492999, 2010;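 active = duplicate-averaged calcium response above the buffer-only control mean plus 5 SD of those controls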;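 note: integrated fluorescence ratio F max minus min over baseline F0; higher response in RGS4-induced cells means RGS4 inhibition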
RGS4 uninduced: carbachol calcium response in non-induced M3R cells, confirmation, counter-screen for RGS4 inhibitor project, cell-based, HEK293 M3R. shares compounds with RGS4 block. carbachol calcium Fluo-4; submaximal (EC20) carbachol stimulus; buffer wells 0%, carbachol control wells 100%. activity (percent), % at 10 µM. 20% of 1,900 active. AID 493000, 2010; call rule not given here;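 note: RGS4 induction absent so cells express M3R without RGS4; higher means more calcium signal and flags a non-specific hit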
RGS4 inh ctr2: second counter-screen for RGS4 inhibitors: non-induced cells without carbachol; shares compounds with RGS4 block; HEK293 M3R/RGS4 non-induced, Fluo-4 calcium, no carbachol; normalised: buffer wells 0%, carbachol wells 100%; calcium response (agonist-mode artifact), % at 10 µM; 22% of 1,900 active;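 active = duplicate-averaged calcium rise in uninduced cells above buffer wells' mean plus 5 SD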
Numbers stand for hits; n = inactive; x = no result shown. Sampled rows, rich in hits. Any-hit rate of the full collection: about 3.5%.

SMILES | MrgX1 antagonist | RGS4 act | MrgX1 ag | MrgX1 allo act | RGS4 block | RGS4 block valid | RGS4 uninduced | RGS4 inh ctr2
O=C(CSc1cccc[n+]1[O-])Nc1cc2c(cc1Cl)C(=O)c1ccccc1C2=O | n | n | n | n | 11.5 | 65.0% | n | n
C/C(CC(=O)Nc1ccc(C)c(Cl)c1)=N\NC(=O)c1ccccn1 | n | n | n | n | n | x | x | x
O=C1CCCC2=C1C(c1ccc(Cl)cc1)n1c(s/c(=C\c3ccc4ccncc4c3)c1=O)=N2 (configuration not stated) | n | n | n | n | 13.6 | 42.0% | n | 196.0%
CCC(C)NC(=O)C1CCC(=O)N1CCc1ccccc1 (configuration not stated) | n | n | n | n | n | x | x | x
Cc1ccccc1Oc1ccc(NC(=O)C2CC=CCC2C(=O)O)cc1 (configuration not stated) | n | n | n | n | n | x | x | x
Cc1ccc(-c2ccc(/C=C3\C(=O)ON=C3c3ccccc3)o2)c([N+](=O)[O-])c1 | -6.31 | n | n | n | 11.7 | n | n | 14.0%
CSc1nc(-c2ccccc2)nn1C(=O)c1ccco1 | n | n | n | n | n | n | n | n
COC(=O)c1ccccc1NC(=O)c1cnn2cccnc12 | n | n | n | n | n | x | x | x
COc1ccc(CCNC(=O)C(NS(=O)(=O)c2cccc3nsnc23)C(C)C)cc1OC (configuration not stated) | n | n | n | n | n | x | x | x
O=C(Nc1nnc(-c2ccncc2)o1)c1cccc(N2C(=O)CCC2=O)c1 | n | n | n | n | n | x | x | x
O=C(O)C(c1ccccc1)N1C(=O)/C(=C\c2ccc(-c3ccc(Br)cc3)o2)SC1=S (configuration not stated) | x | -7.8 | x | x | 9.6 | 9.0% | n | 234%
CN(C)C(=O)COc1ccc(C(=O)/C=C/c2cccnc2)cc1 | n | n | n | 6.9 | 5.6 | 17% | n | n
O=C(NCCN1C(=O)S/C(=C\c2ccc(Cl)c(Cl)c2)C1=O)C1COc2ccccc2O1 (configuration not stated) | n | n | n | n | 4.86 | 8.0% | n | n
O=C(O)CN1C(=O)/C(=C/c2ccccc2Cl)Oc2ccccc21 | n | n | n | n | 6.45 | 21.5% | 31.0% | n
Cc1ccc(C(C[N+](=O)[O-])c2c(-c3ccccc3O)[nH][nH]c2=O)cc1 (configuration not stated) | n | n | n | n | 6.3 | 34% | 68% | 22%
O=[N+]([O-])c1ccccc1S(=O)(=O)N1CCN(C2CCCC2)CC1 | n | n | n | n | n | x | x | x
O=C(c1ccco1)N1CCCC(N2CCN(c3cccc(C(F)(F)F)c3)CC2)C1 (configuration not stated) | n | n | n | n | n | x | x | x
CCn1c(C)c(C(C)=O)c(N2CCN(c3ccccn3)CC2)nc1=S | n | n | n | n | n | x | x | x
Cc1ccc(OCC(=O)NNC(=O)c2ccco2)c(C)c1 | n | n | n | n | 30 | n | n | n
Cc1cnc(Sc2ncccc2[N+](=O)[O-])nc1 | n | n | n | n | n | x | x | x
Cc1[nH]c2ccccc2c1/C=N/Nc1nc(N2CCCCC2)nc(N2CCCCC2)n1 | n | n | n | n | 11.3 | 38.0% | 63.0% | n
O=C(/C=C/c1cccnc1)c1ccc(O)cc1 | n | n | n | n | 5.2 | 15% | n | n
CCOC(=O)c1c(C)[nH]c(C(=O)CN2C(=O)NC(C)(c3ccc4ccccc4c3)C2=O)c1C (configuration not stated) | n | n | n | n | 5.7 | 9.0% | n | n
COC(=O)c1ccc(COc2cccc(C)c2C)cc1 | n | n | n | n | n | x | x | x
COCCCn1c(SCC(=O)OC2CCCCC2)nnc1-c1ccco1 | n | n | n | n | n | x | x | x
SMILES | MrgX1 antagonist | RGS4 act | MrgX1 ag | MrgX1 allo act | RGS4 block | RGS4 block valid | RGS4 uninduced | RGS4 inh ctr2
COc1ccc(Nc2cc(Cl)nc(N)n2)cc1OC | n | n | n | n | 6.14 | 6.0% | n | n
Cc1ccc(-c2cn(-c3ccccc3)c(SCC(N)=O)n2)cc1C | n | n | n | n | 4.7 | 9.5% | n | n
CCOc1ccccc1NC(=O)CSc1nncc2ccccc12 | n | n | n | n | n | x | x | x
O=C(CC1Nc2cccc3cccc(c23)NC1=O)Nc1ccc(F)cc1 (configuration not stated) | n | n | n | n | 5.3 | 34% | n | n
O=[N+]([O-])c1ccc(S(=O)(=O)N2CCN=C2SCc2ccc(F)cc2)cc1 | n | n | n | n | n | x | x | x
CCCCC(NC(=O)COc1cc2c(c3oc(=O)cc(C)c13)CCC(C)(C)O2)C(=O)O (configuration not stated) | n | n | n | n | 5.66 | n | n | n
c1ccc(CCCN2CCOCC2)cc1 | n | n | n | n | n | x | x | x
COc1ccc2ccccc2c1/C=N\NC(=O)c1cccnc1 | n | n | n | n | n | x | x | x
Cc1cccc(Nc2nc(N3CCCC3)nc(N3CCCC3)n2)c1 | n | n | n | n | n | n | n | n
O=C(Nc1cccnc1Cl)c1ccc(Cl)cc1 | n | n | n | n | n | x | x | x
O=C(Nc1nc(-c2ccc(Cl)s2)cs1)c1ccco1 | n | n | n | n | 6.54 | 13.5% | n | n
CC1CC1C(=O)Nc1nc2ccc(S(C)(=O)=O)cc2s1 (configuration not stated) | n | n | n | n | 6.08 | n | n | n
O=C(N/N=C/c1cc2cc3c(cc2nc1Cl)OCO3)c1ccncc1 | n | n | n | n | 7.8 | n | n | n
COc1ccc(/C=C/C(=O)NC(=S)NNC(=O)Cc2cccs2)cc1OC | n | n | n | n | n | x | x | x
O=C(/C=C/c1ccco1)Nc1nc(-c2ccccn2)cs1 | n | n | n | n | 11.7 | 22.0% | n | n
